Data set [1] relates to Hepatitis B virus. Nature of the data set: Antiviral activity against HBV infected in human HepG2(2.2.15) cells assessed as inhibition of viral DNA replication at 20 uM after 6 days by RT-PCR method relative to control. In kind it is functional. To be noted: HepG2 2.2.15, 144 h. The method in brief:
(§1)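 HepG2 2.2.15 cells (stable HBV genome; DMEM, 10% FBS, G418 0.38 mg/mL) seeded 2×10^5/well, recovered 24 h, then compound in assay medium (single 20 or 4 μM, or dose series for IC50), medium changed every 2 days; after 6 days HBV DNA extracted and quantified by real-time PCR. Mean ± SD, ≥3 independent experiments in duplicate.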

The nature of data set [2]: Cytotoxicity against human HepG2(2.2.15) cells assessed as reduction in cell viability after 72 hrs by MTT assay. In kind it is cell-based. Put shortly:
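Confluent HepG2 2.2.15 cells exposed to graded compound concentrations for 72 h alongside untreated controls on each plate; viability by MTT uptake, absorbance 490 nm relative to untreated cells; CC50 = concentration killing 50% of cells. Three replicates.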

The test system of data set [3] is Hepatitis B virus. Nature of the data set: Antiviral activity against HBV infected in human HepG2(2.2.15) cells assessed as inhibition of viral DNA replication after 6 days by RT-PCR method. In kind it is functional, organism-based. As to conditions: HepG2 2.2.15, 144 h. The method in brief: as §1
Data set [4] can be described thus: Selectivity index, ratio of CC50 for human HepG2(2.2.15) cells to IC50 for antiviral activity against HBV infected in human HepG2(2.2.15) cells assessed as inhibition of viral DNA replication. The data set is classed as toxicity, cell-based. As to conditions: read-out: Ratio CC50/IC50. Put shortly: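 SI calculated as CC50 (72 h MTT, HepG2 2.2.15) divided by IC50 for inhibition of HBV DNA replication measured by real-time PCR.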

A short description of data set [5]: Selectivity index, ratio of CC50 for human HepG2(2.2.15) cells to IC50 for antiviral activity against lamivudine/entecavir resistant HBV harboring reverse transcriptase L180M/M204V/T184L mutant infected in human HepG2(2.2.15) cells. In kind it is toxicity, cell-based. As to conditions: read-out: Ratio CC50/IC50. The method in brief: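 SI = CC50/IC50. CC50 comes from HepG2 2.2.15 cells grown to confluence and treated for 72 h, with MTT absorbance at 490 nm relative to untreated cells, in triplicate. IC50 comes from mutant-plasmid-transfected HepG2 cells treated for 72 h, with HBV DNA measured by real-time PCR.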

The subject of data set [6] is Hepatitis B virus. Nature of the data set: Antiviral activity against HBV infected in human HepG2(2.2.15) cells assessed as inhibition of viral DNA replication at 4 uM after 6 days by RT-PCR method relative to control. The data set is classed as functional. As to conditions: HepG2 2.2.15, 144 h. The method in brief: as §1
The test system of data set [7] is Hepatitis B virus. Nature of the data set: Antiviral activity against lamivudine/entecavir resistant HBV harboring reverse transcriptase L180M/M204V/T184L mutant infected in human […] cells assessed as inhibition of viral DNA replication at 1 uM after 72 hrs by RT-PCR method relative to control. In kind it is functional. Put shortly:
(§2)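 HepG2 cells (not 2.2.15) were transiently transfected for 24 h with a plasmid carrying the rtL180M + rtM204V + rtT184L mutant HBV genome, alongside wild-type. After a PBS wash, cells received a single concentration (1, 10 or 100 µM) in fresh medium for 72 h. HBV DNA replicative intermediate was measured by real-time PCR and compared with the wild-type group.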

For data set [8], the system named is Hepatitis B virus. Nature of the data set: Antiviral activity against lamivudine/entecavir resistant HBV harboring reverse transcriptase L180M/M204V/T184L mutant infected in human […] after 72 hrs by RT-PCR method. The data set is classed as functional, organism-based. Put shortly: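 HepG2 cells (2×10^5 per well) were plated, incubated overnight, then transiently transfected for 24 h with a plasmid carrying the full HBV genome with rtL180M + rtM204V + rtT184L. Medium was discarded, cells washed with PBS, then treated across a dose range in fresh medium for 72 h. Intracellular HBV DNA replicative intermediate was quantified by real-time PCR. IC50 is 50% inhibition of DNA replication.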

Data set [9] relates to Hepatitis B virus. Nature of the data set: Antiviral activity against HBV infected in human […] cells assessed as inhibition of viral DNA replication at 1 uM after 72 hrs by RT-PCR method relative to control. In kind it is functional. Put shortly:
(§3)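 HepG2 cells (2×10^5/well) transfected overnight-plated, 24 h with plasmid carrying wild-type or rtL180M+rtM204V+rtT184L resistant HBV; after PBS wash, fresh medium with lamivudine 100 μM, entecavir 10 μM, or test compounds 1 μM (one at 10 μM) for 72 h; replicative intermediate HBV DNA measured by real-time PCR.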

Data set [10] deals with Hepatitis B virus. Nature of the data set: Antiviral activity against HBV infected in human […] at 10 uM after 72 hrs by RT-PCR method relative to control. In kind it is functional. The method in brief: as §3
The subject of data set [11] is Hepatitis B virus. Nature of the data set: Antiviral activity against lamivudine/entecavir resistant HBV harboring reverse transcriptase L180M/M204V/T184L mutant infected in human […] at 10 uM after 72 hrs by RT-PCR method relative to control. The data set is classed as functional. The method in brief: as §2

Structures are written as SMILES. A value given as a limit tells only on which side of the number the result lay.

For the compound `O=C(N[C@@H](Cc1ccc(O)cc1)C(=O)N1CCCCC1)c1ccccc1`, the inhibition at 20 µM in [1] stood at 19.5%. For the same compound, in data set [2], the 50% cytotoxic concentration (CC50) at 72 h was > 100 µM.

As for `O=C(N[C@H](CO)Cc1ccccc1)/C(NC(=O)c1ccccc1)=C(/Br)c1ccccc1`, in [1], the inhibition at 20 µM was 77.6%. In [2], the CC50 at 72 h is > 100 µM. For the same compound, the IC50 in [3] was found to be 3.86 µM. In [4], the selectivity ratio is > 25.9.

For the compound `O=C(N[C@H](CO)Cc1ccccc1)/C(NC(=O)c1ccccc1F)=C(/Br)c1ccccc1`, the inhibition at 20 µM in data set [1] came out at 76.4%. Besides, the CC50 at 72 h in [2] was > 100 µM. Moreover, in [3], the half-inhibitory concentration (IC50) amounted to 2.44 µM. Further, in data set [4], the selectivity ratio was found to be 41.

On to `Cc1cccc(/C=C(/NC(=O)c2ccccc2)C(=O)N[C@H](CO)Cc2ccccc2)c1`, for which the inhibition at 20 µM in data set [1] turned out to be 15.8%. For the same compound, the CC50 at 72 h in data set [2] was > 100 µM.

Consider `O=C(N[C@H](CO)Cc1ccccc1)/C(NC(=O)c1ccccc1)=C(/Br)c1ccccc1Cl`, for which the inhibition at 20 µM in [1] worked out at 80.2%. Besides, the cytotoxic concentration (CC50) at 72 h in data set [2] came out at 66.7 µM. In data set [3], the IC50 worked out at 1.88 µM. The selectivity ratio in data set [4] is 35.5.

As to `O=C(N[C@@H](Cc1ccccc1)C(=O)N1CCCCC1)c1ccccc1`, the inhibition at 20 µM in data set [1] is 42.3%. In addition, the CC50 at 72 h in data set [2] was > 100 µM.

Take `O=C(N[C@H](CO)Cc1ccccc1)/C(NC(=O)c1ccccc1)=C(/Br)c1ccc(O)cc1`: the selectivity ratio in [5] amounted to 11.6; in data set [4] it was 19.5. Moreover, in data set [6], the inhibition at 4 µM turned out to be 63.2%. In addition, the inhibition at 1 µM in [7] is 43.2%; in [9], 34.8%. Further, the concentration for half-maximal inhibition (IC50) was 2.97 µM in data set [8] and 2 µM in [3]. Further, in data set [2], the CC50 at 72 h lay in the range of 34.3 to 39 µM.

`CN(C)CCOc1ccc(C[C@H](NC(=O)c2ccccc2)C(=O)N2CCOCC2)cc1`: the inhibition at 20 µM in data set [1] was determined as 24.9%. In data set [2], the CC50 at 72 h was > 100 µM.

For `CN(C)CCOc1ccc(C[C@H](NC(=O)c2ccccc2)C(=O)N2CCCCC2)cc1`, the inhibition at 20 µM in data set [1] came out at 51.6%. For the same compound, in data set [2], the CC50 at 72 h was > 100 µM.

For the compound `O=C(N[C@H](CO)Cc1ccccc1)/C(=C\c1ccccc1)NC(=O)c1ccccc1F`, in [1], the inhibition at 20 µM worked out at 51.4%. For the same compound, in data set [2], the cytotoxic concentration (CC50) at 72 h is > 100 µM.

Turning to `C=C1[C@H](CO)[C@@H](O)C[C@@H]1n1cnc2c(=O)[nH]c(N)nc21` [ENTECAVIR], the inhibition at 10 µM in data set [10] came out at 95.7%; in [11] it was 17.9%.

In the case of `CN(C)CCOc1ccc(C[C@H](NC(=O)c2ccccc2)C(=O)N[C@H](CO)Cc2ccccc2)cc1`, the inhibition at 20 µM in data set [1] was determined as 69.2%. The cytotoxic concentration (CC50) at 72 h in data set [2] is > 100 µM.

For `O=C(N[C@H](CO)Cc1ccccc1)/C(=C\c1ccc(O)cc1)NC(=O)c1ccccc1`, in [1], the inhibition at 20 µM turned out to be 24.9%. The CC50 at 72 h in data set [2] was > 100 µM.

Consider `O=C(N[C@H](CO)Cc1ccccc1)/C(=C\c1ccccc1Cl)NC(=O)c1ccccc1`, for which the inhibition at 20 µM in data set [1] amounted to 29.8%. For the same compound, the CC50 at 72 h in [2] is > 100 µM.

Turning to `O=C(N[C@H](CO)Cc1ccccc1)/C(NC(=O)c1ccccc1)=C(/Br)c1ccccc1Br`, the inhibition at 20 µM in data set [1] worked out at 76.6%. Moreover, the CC50 at 72 h in data set [2] is > 100 µM. Further, the 50% inhibitory concentration (IC50) in data set [3] worked out at 7.26 µM. The selectivity ratio in data set [4] was > 13.8.

Consider `N#Cc1ccc(/C(Br)=C(/NC(=O)c2ccccc2)C(=O)N[C@H](CO)Cc2ccccc2)cc1`, for which the inhibition at 20 µM in data set [1] was determined as 75.1%. Also, in [2], the CC50 at 72 h is > 100 µM. Besides, the concentration for half-maximal inhibition (IC50) in data set [3] worked out at 5.5 µM. The selectivity ratio in data set [4] is 18.2.

`O=C(N[C@H](CO)Cc1ccccc1)/C(=C\c1ccc(Br)cc1)NC(=O)c1ccccc1`: the inhibition at 4 µM in data set [6] is 39%. In addition, the CC50 at 72 h in data set [2] stood at 72.7 µM.

As to `CCN(CC)C(=O)[C@H](Cc1ccc(OCCN(C)C)cc1)NC(=O)c1ccccc1`, the inhibition at 20 µM in [1] came to 17.5%. Moreover, the CC50 at 72 h in data set [2] is > 100 µM.

Regarding `O=C(N[C@H](CO)Cc1ccccc1)/C(NC(=O)c1ccccc1)=C(/Br)c1ccc(Br)cc1`, in [1], the inhibition at 20 µM amounted to 73.1%. In addition, in [2], the CC50 at 72 h is > 100 µM. Further, the IC50 in data set [3] is 4.45 µM. Also, the selectivity ratio in data set [4] was > 22.5.

Regarding `N#Cc1ccc(/C=C(/NC(=O)c2ccccc2)C(=O)N[C@H](CO)Cc2ccccc2)cc1`, in data set [1], the inhibition at 20 µM amounted to 10.2%. Further, the CC50 at 72 h in data set [2] was > 100 µM.

On to `O=C(N[C@H](CO)Cc1ccccc1)/C(=C\c1ccccc1Br)NC(=O)c1ccccc1`, for which the inhibition at 20 µM in [1] was found to be 26.2%. In addition, the CC50 at 72 h in data set [2] was > 100 µM.

Regarding `CN(C)CCOc1ccc(/C=C(/NC(=O)c2ccccc2)C(=O)N[C@H](CO)Cc2ccccc2)cc1`, the inhibition at 20 µM in data set [1] came out at 37.5%. Further, the CC50 at 72 h in [2] was > 100 µM.

For the compound `CN(C)CCOc1ccc(/C(Br)=C(/NC(=O)c2ccccc2)C(=O)N[C@H](CO)Cc2ccccc2)cc1`, the results for the selectivity ratio in data set [5] and in data set [4] were 89.7 and 153, respectively. For the same compound, in data set [6], the inhibition at 4 µM was determined as 99.5%. Moreover, the inhibition at 1 µM in data set [7] was 80.1%; in data set [9] it was 79.6%. The IC50 in [8] came to 0.32 µM; in data set [3], 0.14 µM. The half-maximal cytotoxic concentration (CC50) at 72 h in [2] lay in the range of 21.4 to 28.7 µM.

`CN(C)CCOc1ccc(C[C@H](NC(=O)c2ccccc2)C(=O)N2CCCC2)cc1`: the inhibition at 20 µM in data set [1] stood at 47.6%. Moreover, the 50% cytotoxic concentration (CC50) at 72 h in data set [2] was > 100 µM.
